Assay results reported in ChEMBL document CHEMBL2311321, “Alkaloid constituents from flower buds and leaves of sacred lotus (Nelumbo nucifera, Nymphaeaceae) with melanogenesis inhibitory activity in B16 melanoma cells” (Bioorg Med Chem, 2013).

Assays:
[1] = Inhibition of melanogenesis in mouse B16-4A5 cells at 3 uM after 72 hrs by spectrophotometry; format: functional; conditions: B16-4A5, 72 h
[2] = Inhibition of melanogenesis in mouse B16-4A5 cells at 100 uM after 72 hrs by spectrophotometry; format: functional; conditions: B16-4A5, 72 h
[3] = Inhibition of melanogenesis in mouse B16-4A5 cells at 1 uM after 72 hrs by spectrophotometry; format: functional; conditions: B16-4A5, 72 h
[4] = Inhibition of melanogenesis in mouse B16-4A5 cells at 30 uM after 72 hrs by spectrophotometry; format: functional; conditions: B16-4A5, 72 h
[5] = Cytotoxicity against mouse B16-4A5 cells assessed as cell viability at 100 uM after 70 hrs by WST-8 assay
[6] = Inhibition of melanogenesis in mouse B16-4A5 cells after 72 hrs by spectrophotometry; format: functional, cell-based
[7] = Inhibition of melanogenesis in mouse B16-4A5 cells at 10 uM after 72 hrs by spectrophotometry; format: functional; conditions: B16-4A5, 72 h
[8] = Antimelanogenic activity in mouse B16-4A5 cells assessed as inhibition of tyrosinase mRNA expression at 30 uM after 72 hrs by RT-PCR analysis relative to beta-actin mRNA; format: functional
Summary of the method: (§1)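 B16 melanoma 4A5 cells seeded at 1.0 × 10^5 cells/well in 6-well plates, cultured 24 h, then exposed to test compound plus theophylline 1 mM for 72 h. Total RNA extracted; cDNA from 1 µg RNA; SYBR Green real-time PCR (95 °C 2 min; 40 cycles 95/58/72 °C, 30 s each) with gene-specific primers; relative quantification normalized to β-actin mRNA.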

[9] = Antimelanogenic activity in mouse B16-4A5 cells assessed as inhibition of TRP2 mRNA expression at 30 uM after 72 hrs by RT-PCR analysis relative to beta-actin mRNA; format: functional; summary of the method: as §1
[10] = Antimelanogenic activity in mouse B16-4A5 cells assessed as inhibition of TRP2 mRNA expression at 10 uM after 72 hrs by RT-PCR analysis relative to beta-actin mRNA; format: functional; summary of the method: as §1
[11] = Antimelanogenic activity in mouse B16-4A5 cells assessed as inhibition of tyrosinase mRNA expression at 3 uM after 72 hrs by RT-PCR analysis relative to beta-actin mRNA; format: functional; summary of the method: as §1
[12] = Antimelanogenic activity in mouse B16-4A5 cells assessed as inhibition of tyrosinase mRNA expression at 10 uM after 72 hrs by RT-PCR analysis relative to beta-actin mRNA; format: functional; summary of the method: as §1
[13] = Antimelanogenic activity in mouse B16-4A5 cells assessed as inhibition of TRP1 mRNA expression at 10 uM after 72 hrs by RT-PCR analysis relative to beta-actin mRNA; format: functional; summary of the method: as §1
[14] = Antimelanogenic activity in mouse B16-4A5 cells assessed as inhibition of TRP2 mRNA expression at 3 uM after 72 hrs by RT-PCR analysis relative to beta-actin mRNA; format: functional; summary of the method: as §1
[15] = biological target: T1, Tyrosinase (Agaricus bisporus) (UniProt O42713); experiment: Inhibition of mushroom tyrosinase at 100 uM
T1 sequence (whole entry): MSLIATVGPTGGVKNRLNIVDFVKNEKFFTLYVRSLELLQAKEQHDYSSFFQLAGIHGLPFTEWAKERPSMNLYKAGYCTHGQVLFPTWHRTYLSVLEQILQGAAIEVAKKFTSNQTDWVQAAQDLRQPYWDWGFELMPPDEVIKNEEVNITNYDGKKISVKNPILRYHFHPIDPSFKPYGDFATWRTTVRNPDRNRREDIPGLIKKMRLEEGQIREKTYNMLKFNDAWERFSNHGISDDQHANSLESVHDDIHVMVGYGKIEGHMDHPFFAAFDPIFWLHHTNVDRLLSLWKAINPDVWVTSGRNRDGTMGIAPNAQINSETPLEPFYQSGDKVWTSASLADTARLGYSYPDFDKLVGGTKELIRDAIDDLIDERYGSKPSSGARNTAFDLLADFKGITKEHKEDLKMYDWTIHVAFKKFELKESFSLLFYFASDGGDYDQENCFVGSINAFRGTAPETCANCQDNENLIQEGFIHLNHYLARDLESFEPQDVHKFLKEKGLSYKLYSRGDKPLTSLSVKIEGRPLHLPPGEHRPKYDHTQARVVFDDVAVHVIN
Summary of the method: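 Enzyme mix: 70 µL L-DOPA (2.5 mM in phosphate buffer) as substrate plus 20 µL test solution (DMSO, final 0.1%). Reaction started with 120 µL mushroom tyrosinase (80.5 units/mL), run 5 min at 25 °C. Dopaquinone measured by absorbance at 405 nm (reference 655 nm). Inhibition % = (A−B)/A × 100 versus vehicle.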

[16] = Antimelanogenic activity in mouse B16-4A5 cells assessed as inhibition of TRP1 mRNA expression at 3 uM after 72 hrs by RT-PCR analysis relative to beta-actin mRNA; format: functional; summary of the method: as §1
[17] = Antimelanogenic activity in mouse B16-4A5 cells assessed as inhibition of TRP1 mRNA expression at 30 uM after 72 hrs by RT-PCR analysis relative to beta-actin mRNA; format: functional; summary of the method: as §1

IC50 [6] [µM] | Structure (SMILES) | inhibition at 3 µM [1] [%] | inhibition at 100 µM [2] [%] | inhibition at 1 µM [3] [%] | inhibition at 30 µM [4] [%] | viability at 70 h, 100 µM [5] [%] | inhibition at 10 µM [7] [%] | fold change (FC) [8] | fold change (FC) [9] | fold change (FC) [10] | fold change (FC) [11] | fold change (FC) [12] | fold change (FC) [13] | fold change (FC) [14] | inhibition [15] [%] | fold change (FC) [16] | fold change (FC) [17]
47.9 | COc1cc2c3c(c1OC)C1(C=CC(=O)C=C1)C[C@H]3N(C)CC2 [PRONUCIFERINE] | 16.8 | 66.4 | 4 | 40.3 | 82 | 18.3 |  |  |  |  |  |  |  |  |  | 
 | c1ccc2c(c1)CCNC2 [1,2,3,4-TETRAHYDROISOQUINOLINE] | -41.5 | 26.1 | -12.6 | 2.8 | 46 | -54.2 |  |  |  |  |  |  |  |  |  | 
25.6 | COc1cc2c(cc1OC)C(Cc1ccc(O)cc1)N(C)CC2 (racemic) | 18.2 | 80.3 | 7.5 | 50.4 | 82 | 34 |  |  |  |  |  |  |  |  |  | 
 | CN1CCc2ccccc2C1 | 9.7 | 15.9 | 10.6 | 16.5 | 82 | 9.4 |  |  |  |  |  |  |  |  |  | 
 | COc1cc2ccnc3c2c(c1OC)-c1ccccc1C3=O [LYSICAMINE] | 8.7 |  | 4.8 | 65.3 | 22.5 | -1.5 |  |  |  |  |  |  |  |  |  | 
13.3 | COc1c(O)cc2c3c(cc4ccccc4c13)N(C)CC2 | 13.2 | 78.7 | 10.9 | 87.4 | 46 | 37.6 |  |  |  |  |  |  |  |  |  | 
174 | OC[C@H]1O[C@@H](Oc2ccc(O)cc2)[C@H](O)[C@@H](O)[C@@H]1O [ARBUTIN] |  | 38.1 |  | 20.4 |  | 10.6 |  |  |  |  |  |  |  |  |  | 

Structure (SMILES) | IC50 [6] [µM] | inhibition at 3 µM [1] [%] | inhibition at 100 µM [2] [%] | inhibition at 1 µM [3] [%] | inhibition at 30 µM [4] [%] | viability at 70 h, 100 µM [5] [%] | inhibition at 10 µM [7] [%] | fold change (FC) [8] | fold change (FC) [9] | fold change (FC) [10] | fold change (FC) [11] | fold change (FC) [12] | fold change (FC) [13] | fold change (FC) [14] | inhibition [15] [%] | fold change (FC) [16] | fold change (FC) [17]
COc1cc2c3c(c1OC)-c1ccccc1C[C@H]3N(C)CC2 [NUCIFERINE] | 15.8 | 16.5 | 89.3 | 11.5 | 72.3 | 46 | 32.1 | 0.38 | 0.65 | 0.71 | 0.61 | 0.64 | 0.74 | 1.11 | < 3 | 0.76 | 0.36
COc1c(O)cc2c3c1-c1ccccc1C[C@H]3N(C)CC2 | 14.5 | 19.7 | 90.5 | 15.4 | 70.6 | 82 | 37.9 | 0.53 | 0.88 | 0.96 | 0.65 | 0.76 | 0.72 | 1.1 | < 3 | 0.79 | 0.49
